Experimental findings from ChEMBL document CHEMBL4033651, “Exploration of flexible phenylpropylurea scaffold as novel cardiac myosin activators for the treatment of systolic heart failure” (Eur J Med Chem, 2017) are described below.

The species named for data set [1] is Bos taurus. Description: Activation of actin-stimulated bovine cardiac myosin S1 fragment ATPase activity in sarcomere at 10 uM after 10 mins by spectrophotometric analysis. The gist of the method: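 Bovine cardiac S1 myosin with actin thin filament complex at pCa 6.5, in 20 mM Tris HCl pH 7.5, 15 mM KCl, 6 mM MgCl2, 1 mM ATP. Compound at 10 μM, 10 min at room temperature. Stopped with Cytophos reagent; liberated phosphate read at 650 nm. % activity calculated relative to DMSO negative control, blank-corrected.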

Data set [2] relates to Rattus norvegicus. Description: Positive inotropic activity in Sprague-Dawley rat heart assessed as left ventricle fractional shortening at 2 to 16 ug/kg/min for 3 mins by echocardiographic analysis. The data set is classed as functional. The gist of the method: (§1)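 Seven-week-old male Sprague-Dawley rats under 1.5 % isoflurane via nosecone. Drug given through a right internal jugular vein central line. Left ventricular fractional shortening and ejection fraction measured by echocardiography with and without sample, expressed as % increase.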

For data set [3], the system named is Rattus norvegicus. Description: Positive inotropic activity in Sprague-Dawley rat heart assessed as ejection fraction at 2 to 16 ug/kg/min for 3 mins by echocardiographic analysis. The data set is classed as functional. The gist of the method:
as §1

The species entered for data set [4] is Oryctolagus cuniculus. Briefly: Activation of actin-stimulated rabbit psoas skeletal muscle myosin S1 fragment ATPase activity at 100 uM after 10 mins by spectrophotometric analysis. In short, it runs like this: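 Rabbit skeletal S1 myosin with actin thin filament complex at pCa 6.5, in 20 mM Tris HCl pH 7.5, 15 mM KCl, 6 mM MgCl2, 1 mM ATP. Compound at single 100 uM dose, 10 min at room temperature. Cytophos stop; phosphate read at 650 nm. % activity versus blank-corrected DMSO control.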

The species entered for data set [5] is Gallus gallus. Description: Activation of actin-stimulated chicken gizzard smooth muscle myosin S1 fragment ATPase activity at 100 uM after 10 mins by spectrophotometric analysis. The gist of the method:
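Chicken gizzard smooth muscle S1 myosin with actin plus tropomyosin at pCa 6.5, in 20 mM Tris HCl pH 7.5, 15 mM KCl, 6 mM MgCl2, 1 mM ATP. Compound at single 100 uM dose, 10 min at room temperature. Cytophos stop; phosphate read at 650 nm. % activity versus blank-corrected DMSO control.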

Data set [6] is described as follows: Stability of the compound after 3 months by TLC analysis. The data set is classed as physicochemical. Particulars: 2191.5 h.

Molecules are shown by their SMILES.

With `O=C(NCCCc1ccccc1)N1CCCCC1c1ccccc1` (stereo not drawn), the figures for the Activity in data set [1], in data set [2] and in data set [3] were 73%, 13.32% and 9.26%, respectively.

`O=C(NCCCc1ccccc1)NCc1cccs1`: the Activity in data set [1] worked out at 47.6%.

For `O=C(NCCCc1ccccc1)NCc1ccco1`, in data set [1], the Activity amounted to 36.7%.

Turning to `O=C(NCCCC1CCCCC1)NCCC1CCCCC1`, the Activity in data set [1] was 44.4%.

For `O=C(NCCc1ccccc1)N1CCN(c2ccccc2)CC1`, the Activity in data set [1] turned out to be 36.6%.

For the molecule `Cc1ccc2c(c1)C(=O)[C@]1(O)CCN(c3ccccc3)C1=N2`, the Activity is -50.7% in data set [4] and -35.7% in data set [5].

With `O=C(COCCc1ccccc1)COCc1ccccc1`, the Activity in data set [1] is 42.9%. Also, in data set [6], the Stability result is recorded as “Unstable”.

As to `O=C(NCCCc1ccccc1)NCc1ccc2[nH]ccc2c1`, the Activity in data set [1] was 37.2%.

In the case of `O=C(NCCCc1ccccc1)NCCN1CCOCC1`, the Activity was 44% in data set [1]; 24.79% in data set [2]; 15.65% in data set [3]; -5.3% in data set [4]; 3.1% in data set [5].

Turning to `O=C(NCCCc1ccccc1)NCCc1ccco1`, in data set [1], the Activity amounted to 30.6%.

On to `c1ccc(CCCCNCCCc2ccccc2)cc1`, for which the Activity in data set [1] is 11.9%.

In the case of `O=C(NCCCc1ccccc1)NCC1CCOCC1`, the Activity is 81.4% in data set [1]; 20.5% in data set [2]; 13.1% in data set [3]; 4.4% in data set [4]; 5.1% in data set [5].

On to `O=C(NCCCN1CCOCC1)NCCc1ccccc1`, for which, in data set [1], the Activity was determined as 32.9%.

For `O=C(NCCCc1ccccc1)NCCc1ccccc1`, the Activity was 51.1% in data set [1]; 18.9% in data set [2]; 12.15% in data set [3]; -2.1% in data set [4]; -4.7% in data set [5].

Regarding `O=C(NCCCc1ccccc1)NCCc1cccs1`, the Activity in data set [1] worked out at 29.6%.

In the case of `O=C(NCCCc1ccccc1)NCCC1CCCCC1`, in data set [1], the Activity turned out to be 61.4%.

For `O=C(NCCCc1ccccc1)NCCc1ccccn1`, in data set [1], the Activity was determined as 30%.
